Experimental findings from ChEMBL document CHEMBL4251667, “Ribemansides A and B, TRPC6 Inhibitors from Ribes manshuricum That Suppress TGF-β1-Induced Fibrogenesis in HK-2 Cells” (J Nat Prod, 2018) are described below.

Data set [1] addresses T1, Short transient receptor potential channel 6 (Mus musculus, UniProt Q61143).
T1 sequence (Q61143 whole entry): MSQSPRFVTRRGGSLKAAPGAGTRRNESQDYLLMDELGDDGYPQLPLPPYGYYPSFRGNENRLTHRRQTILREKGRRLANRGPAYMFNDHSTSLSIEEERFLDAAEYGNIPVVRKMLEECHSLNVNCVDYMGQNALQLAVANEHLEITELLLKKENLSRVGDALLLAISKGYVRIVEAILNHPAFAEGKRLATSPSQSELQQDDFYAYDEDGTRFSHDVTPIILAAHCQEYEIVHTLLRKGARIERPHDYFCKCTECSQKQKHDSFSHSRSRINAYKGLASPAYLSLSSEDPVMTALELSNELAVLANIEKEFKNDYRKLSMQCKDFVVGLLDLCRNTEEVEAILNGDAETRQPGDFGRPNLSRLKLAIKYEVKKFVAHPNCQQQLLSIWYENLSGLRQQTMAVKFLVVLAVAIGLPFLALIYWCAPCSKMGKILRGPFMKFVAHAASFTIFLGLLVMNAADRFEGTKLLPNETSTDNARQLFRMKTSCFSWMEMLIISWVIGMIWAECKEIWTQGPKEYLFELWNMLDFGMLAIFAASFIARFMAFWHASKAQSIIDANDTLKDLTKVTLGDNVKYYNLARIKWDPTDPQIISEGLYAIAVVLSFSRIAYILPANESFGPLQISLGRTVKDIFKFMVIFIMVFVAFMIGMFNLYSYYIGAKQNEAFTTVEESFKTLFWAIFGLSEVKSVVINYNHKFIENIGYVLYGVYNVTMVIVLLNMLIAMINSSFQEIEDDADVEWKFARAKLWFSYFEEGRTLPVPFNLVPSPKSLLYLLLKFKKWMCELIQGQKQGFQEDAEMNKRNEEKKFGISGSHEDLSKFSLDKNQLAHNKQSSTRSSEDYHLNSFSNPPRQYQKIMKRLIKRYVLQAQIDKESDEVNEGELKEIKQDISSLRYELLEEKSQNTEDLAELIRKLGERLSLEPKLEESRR
In words: Inhibition of mouse TRPC6 expressed in HEK293 cells assessed as reduction in M085-induced intracellular calcium flux pretreated for 5 mins followed by M085 addition measured after 300 secs by Fluo-8AM dye based FLIPR assay. The class given is cell-based. The procedure, abridged:
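HEK-293 cells stably expressing mouse TRPC6, on poly-D-lysine plates (~20 000 cells/well), cultured 6 h. Loaded with 4 μM Fluo-8/AM for 45 min, washed. FLIPR read: baseline 30 s, then compound or vehicle 5 min, then M085 (1 μM). Signal expressed as F/F0; AUC over 300 s after M085 used for concentration–response. Twice, each in triplicate.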
In general terms: Calcium flux is commonly read through the fluorescence of an indicator in the cells.

Data set [2] has as its system HK-2. In words: Inhibition of TGFbeta1-induced epithelial-mesenchymal transition in human HK2 cells assessed as reduction in fibronectin release at 30 uM measured after 36 hrs by ELISA. The class given is functional, cell-based. On the technique in general: An ELISA detects its analyte on a solid surface through an enzyme-linked reagent.
For data set [3], the system named is HK-2. In words: Inhibition of TGFbeta1-induced epithelial-mesenchymal transition in human HK2 cells assessed as reversal of spindle-like morphology at 30 uM measured after 36 hrs. The class given is functional, cell-based. Put shortly:
(§1)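 HK-2 cells kept in RPMI 1640 with 2 mg/mL NaHCO3, 10% FBS and 10 mM HEPES, then seeded at 6000 (96-well) or 40 000 (12-well) cells/well. Treated in serum-free medium with TGF-β1 (5 ng/mL), with or without test agent, for 36 h. Morphology scored as cell length/width ratio (n = 40). Run twice, each in duplicate.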

Data set [4] concerns HK-2. In words: Inhibition of TGFbeta1-induced epithelial-mesenchymal transition in human HK2 cells assessed as reduction in alpha-SMA expression at 30 uM measured after 36 hrs by Western blot analysis. The class given is functional, cell-based. (Immunoblotting shows a protein as a band on a membrane.)
For data set [5], the system named is HK-2. In words: Inhibition of TGFbeta1-induced epithelial-mesenchymal transition in human HK2 cells assessed as reduction in alpha-SMA expression measured after 36 hrs by Western blot analysis. The class given is functional, cell-based.
Data set [6] relates to HK-2. In words: Effect on morphological changes in human HK2 cells at 1 uM measured after 36 hrs. The class given is ADME, cell-based. The note with it: hk-2, 36 h.
Data set [7] relates to HK-2. In words: Inhibition of TGFbeta1-induced epithelial-mesenchymal transition in human HK2 cells assessed as reversal of spindle-like morphology measured after 36 hrs. The class given is functional, cell-based. Put shortly: as §1
For data set [8], the system named is HK-2. In words: Effect on basal alpha-SMA expression in human HK2 cells at 1 uM after 36 hrs by Western blot analysis. The note with it: hk-2, 36 h. The class given is ADME, cell-based.
Data set [9] deals with HK-2. In words: Inhibition of TGFbeta1-induced epithelial-mesenchymal transition in human HK2 cells assessed as reduction in fibronectin release measured after 36 hrs by ELISA. The class given is functional, cell-based.

The source made the active and inactive calls. The rule behind the calls is not given here.

Turning to `N#C/C(=C\CO)CO[C@@H]1O[C@H](COC(=O)c2ccc(O)cc2)[C@@H](O)[C@H](O)[C@H]1O`, the IC50 (as a rule, the concentration needed to halve the response being measured) in data set [1] came to 24.5 µM. In addition, the inhibition entry in [2], in data set [3] and in [4] was “Active” throughout.
Consider `Cl.Cl.N#Cc1ccc(O[C@@H]2c3ccccc3C[C@H]2N2CCC[C@@H](N)C2)c(Cl)c1`, for which the inhibition result in data set [5], in data set [7] and in data set [9] was “Dose-dependent effect” throughout. Also, the Activity result in [6] and in data set [8] was “Non-Toxic” throughout.
Turning to `COc1cc(C(=O)OC[C@H]2O[C@@H](OC/C(C#N)=C/CO)[C@H](O)[C@@H](O)[C@@H]2O)ccc1O`, in data set [1], the IC50 was 25.6 µM. Besides, the inhibition result in [2], in [3] and in data set [4] was “Active” in each case.
